Tests used:
Cryptococcus neoformans [1] = experiment: Antifungal activity against Cryptococcus neoformans after 24 to 72 hrs by broth microdilution method; format: functional
Method in brief: (§1)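 Broth microdilution MIC per CLSI M27-A3 (yeasts) or M38-A2 (molds). RPMI 1640 with L-glutamine, without bicarbonate, buffered to pH 7.0 with 0.165 M MOPS. Final test range for the compounds was 0.175–87.5 μM. Incubation at 35°C with visual reading at 24–72 h. MIC was the lowest concentration giving 100% inhibition versus the growth control (azoles 50% or 100%, by organism). Each isolate was run in duplicate in two independent experiments.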

[2] = tested on: Cryptococcus gattii species complex; experiment: Antifungal activity against Cryptococcus gattii after 24 to 72 hrs by broth microdilution method; format: functional, Cryptococcus bacillisporus; method in brief: as §1
Candida albicans [3] = experiment: Antifungal activity against Candida albicans after 48 to 72 hrs; format: functional
Method in brief: (§2)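 MFC: after the MIC read, 30-μl aliquots from each well without visible growth were plated onto Sabouraud dextrose agar and incubated at 35°C. Reading was at 48–72 h for yeasts and up to 7 days for molds. MFC was the lowest concentration with no colonies.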

Candida tropicalis [4] = experiment: Antifungal activity against Candida tropicalis after 48 to 72 hrs; format: functional; method in brief: as §2
Nakaseomyces glabratus [5] = experiment: Antifungal activity against Candida glabrata after 48 to 72 hrs; format: functional; method in brief: as §2
Candida parapsilosis [6] = experiment: Antifungal activity against Candida parapsilosis after 48 to 72 hrs; format: functional; method in brief: as §2
Pichia kudriavzevii [7] = experiment: Antifungal activity against Candida krusei after 48 to 72 hrs; format: functional; method in brief: as §2
Candida dubliniensis [8] = experiment: Antifungal activity against Candida dubliniensis after 48 to 72 hrs; format: functional; method in brief: as §2
[9] = tested on: Meyerozyma guilliermondii; experiment: Antifungal activity against Candida guilliermondii after 48 to 72 hrs; format: functional; method in brief: as §2
Clavispora lusitaniae [10] = experiment: Antifungal activity against Candida lusitaniae after 48 to 72 hrs; format: functional; method in brief: as §2
Cryptococcus neoformans [11] = experiment: Antifungal activity against Cryptococcus neoformans after 48 to 72 hrs; format: functional; method in brief: as §2
[12] = tested on: Cryptococcus gattii species complex; experiment: Antifungal activity against Cryptococcus gattii after 48 to 72 hrs; format: functional, Cryptococcus bacillisporus; method in brief: as §2
[13] = Toxicity against human erythrocytes assessed as hemolysis; format: cell-based, Erythrocyte
Candida tropicalis [14] = experiment: Antifungal activity against Candida tropicalis after 24 to 72 hrs by broth microdilution method; format: functional; method in brief: as §1
Nakaseomyces glabratus [15] = experiment: Antifungal activity against Candida glabrata after 24 to 72 hrs by broth microdilution method; format: functional; method in brief: as §1
Candida parapsilosis [16] = experiment: Antifungal activity against Candida parapsilosis after 24 to 72 hrs by broth microdilution method; format: functional; conditions: Lodderomyces parapsilosis; method in brief: as §1
Pichia kudriavzevii [17] = experiment: Antifungal activity against Candida krusei after 24 to 72 hrs by broth microdilution method; format: functional; method in brief: as §1
Candida dubliniensis [18] = experiment: Antifungal activity against Candida dubliniensis after 24 to 72 hrs by broth microdilution method; format: functional; method in brief: as §1
Cryptococcus neoformans [19] = experiment: Antifungal activity against Cryptococcus neoformans 05-202523 after 48 to 72 hrs; format: functional; method in brief: as §2
Aspergillus flavus [20] = experiment: Antifungal activity against Aspergillus flavus ATCC 204304 after 48 to 72 hrs; format: functional; method in brief: as §2
Exophiala spinifera = experiment: Antifungal activity against Exophiala spinifera 03-200803 after 24 to 72 hrs by broth microdilution method; format: functional
Method in brief: (§3)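 Mold isolates subcultured on potato dextrose agar, then tested by CLSI M38-A2 broth microdilution in RPMI 1640 (L-glutamine, no bicarbonate) buffered to pH 7.0 with 0.165 M MOPS. Compounds were dissolved in water and tested at a final 0.175–87.5 μM. Plates were incubated at 35°C. MIC was read visually as the lowest concentration giving 100% inhibition versus the growth control. Each isolate was run in duplicate in two independent experiments.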

Fusarium solani = experiment: Antifungal activity against Fusarium solani 04-203102 after 24 to 72 hrs by broth microdilution method; format: functional; method in brief: as §3
Rhizopus arrhizus = experiment: Antifungal activity against Rhizopus oryzae 05-203111 after 24 to 72 hrs by broth microdilution method; format: functional; method in brief: as §3
Aspergillus flavus [21] = experiment: Antifungal activity against Aspergillus flavus ATCC 204304 after 24 to 72 hrs by broth microdilution method; format: functional; method in brief: as §1
Aspergillus flavus [22] = experiment: Antifungal activity against Aspergillus flavus 05-203758 after 24 to 72 hrs by broth microdilution method; format: functional; method in brief: as §1
Aspergillus terreus = experiment: Antifungal activity against Aspergillus terreus 05-202844 after 24 to 72 hrs by broth microdilution method; format: functional; method in brief: as §1
Lomentospora prolificans = experiment: Antifungal activity against Scedosporium prolificans 05-203060 after 24 to 72 hrs by broth microdilution method; format: functional; method in brief: as §3
Scedosporium apiospermum = experiment: Antifungal activity against Scedosporium apiospermum 05-203100 after 24 to 72 hrs by broth microdilution method; format: functional; method in brief: as §3
[23] = tested on: Cunninghamella bertholletiae; experiment: Antifungal activity against Cunninghamella bertholletiae 99-12187 after 24 to 72 hrs by broth microdilution method; format: functional; method in brief: as §1
Lichtheimia corymbifera = experiment: Antifungal activity against Absidia corymbifera 04-200170 after 24 to 72 hrs by broth microdilution method; format: functional; method in brief: as §1
Aspergillus fumigatus = experiment: Antifungal activity against Aspergillus fumigatus ATCC 204305 after 24 to 72 hrs by broth microdilution method; format: functional; method in brief: as §1
[24] = tested on: Cryptococcus gattii species complex; experiment: Antifungal activity against Cryptococcus gattii 05-200122 after 24 to 72 hrs by broth microdilution method; format: functional, Cryptococcus bacillisporus; method in brief: as §1
Candida tropicalis [25] = experiment: Antifungal activity against Candida tropicalis 04-202361 after 24 to 72 hrs by broth microdilution method; format: functional; method in brief: as §1
Nakaseomyces glabratus [26] = experiment: Antifungal activity against Candida glabrata 04-202345 after 24 to 72 hrs by broth microdilution method; format: functional; method in brief: as §1
Candida parapsilosis [27] = experiment: Antifungal activity against Candida parapsilosis 04-202398 after 24 to 72 hrs by broth microdilution method; format: functional; conditions: Lodderomyces parapsilosis; method in brief: as §1
Pichia kudriavzevii [28] = experiment: Antifungal activity against Candida krusei 04-202328 after 24 to 72 hrs by broth microdilution method; format: functional; method in brief: as §1
Pichia kudriavzevii [29] = experiment: Antifungal activity against Candida krusei ATCC 6258 after 24 to 72 hrs by broth microdilution method; format: functional; method in brief: as §1
Candida albicans [30] = experiment: Antifungal activity against Candida albicans ATCC 10231 after 24 to 72 hrs by broth microdilution method; format: functional; method in brief: as §1
Clavispora lusitaniae [31] = experiment: Antifungal activity against Candida lusitaniae after 24 to 72 hrs by broth microdilution method; format: functional; method in brief: as §1

## CCCCCCc1cc[n+](CCCCCCCCCCCC[n+]2ccc(CCCCCC)cc2)cc1.[Cl-].[Cl-]
Cryptococcus neoformans [1]
  MIC: 1.19 µg/mL
  MIC50: 0.79 µg/mL
  MIC90: 3.11 µg/mL
[2]
  MIC: 0.79 µg/mL
  MIC50: 0.79 µg/mL
  MIC90: 0.79 µg/mL
Candida albicans [3]
  MFC50: 1.56 µg/mL
  MFC90: 1.56 µg/mL
Candida albicans [3]; Candida albicans
  MFC: 1.56 µg/mL
Candida tropicalis [4]
  MFC50: 1.56 µg/mL
  MFC90: 1.56 µg/mL
Candida tropicalis [4]; Candida tropicalis
  MFC: 0.39 µg/mL
Nakaseomyces glabratus [5]
  MFC50: 1.56 µg/mL
  MFC90: 1.56 µg/mL
Nakaseomyces glabratus [5]; Nakaseomyces glabratus
  MFC: 0.39 µg/mL
Candida parapsilosis [6]
  MFC50: 49.5 µg/mL
  MFC90: 49.5 µg/mL
Candida parapsilosis [6]; Lodderomyces parapsilosis
  MFC: 24.9 µg/mL
Pichia kudriavzevii [7]
  MFC50: 1.56 µg/mL
  MFC90: 3.11 µg/mL
Pichia kudriavzevii [7]; Pichia kudriavzevii
  MFC: 0.79 µg/mL
Candida dubliniensis [8]
  MFC50: 0.79 µg/mL
  MFC90: 0.79 µg/mL
Candida dubliniensis [8]; Candida dubliniensis
  MFC: 0.79 µg/mL
[9]
  MFC50: 0.79 µg/mL
  MFC90: 1.56 µg/mL
[9]; Meyerozyma guilliermondii
  MFC: 0.39 µg/mL
Clavispora lusitaniae [10]
  MFC50: 0.79 µg/mL
  MFC90: 6.22 µg/mL
Clavispora lusitaniae [10]; Clavispora lusitaniae
  MFC: 0.79 µg/mL
Cryptococcus neoformans [11]
  MFC50: 0.79 µg/mL
  MFC90: 12.45 µg/mL
Cryptococcus neoformans [11]; Cryptococcus neoformans
  MFC: 0.79 µg/mL
[12]
  MFC50: 0.79 µg/mL
  MFC90: 0.79 µg/mL
[12]; Cryptococcus gattii species complex
  MFC: 0.79 µg/mL
[13]
  HC50: > 129 µM
  IC50: > 48 µM
Candida tropicalis [14]
  MIC: 1.18 µg/mL
  MIC50: 1.56 µg/mL
  MIC90: 1.56 µg/mL
Nakaseomyces glabratus [15]
  MIC: 0.739 µg/mL
  MIC50: 0.79 µg/mL
  MIC90: 0.79 µg/mL
Candida parapsilosis [16]
  MIC: 28.6 µg/mL
  MIC50: 24.9 µg/mL
  MIC90: 49.5 µg/mL
Pichia kudriavzevii [17]
  MIC: 1.36 µg/mL
  MIC50: 1.56 µg/mL
  MIC90: 1.56 µg/mL
Candida dubliniensis [18]
  MIC: 0.739 µg/mL
  MIC50: 0.79 µg/mL
  MIC90: 0.79 µg/mL
Cryptococcus neoformans [19]
  MFC: 25.3 µg/mL
Aspergillus flavus [20]
  MFC: 25.3 µg/mL
Exophiala spinifera
  MIC: 1.58 µg/mL
Fusarium solani
  MIC: 12.7 µg/mL
Rhizopus arrhizus
  MIC: 0.79 µg/mL
Aspergillus flavus [21]
  MIC: 12.7 µg/mL
Aspergillus flavus [22]
  MIC: 25.3 µg/mL
Aspergillus terreus
  MIC: 0.79 µg/mL
Lomentospora prolificans
  MIC: 25.3 µg/mL
Scedosporium apiospermum
  MIC: 50.7 µg/mL
[23]
  MIC: 12.7 µg/mL
Lichtheimia corymbifera
  MIC: 50.7 µg/mL
Aspergillus fumigatus
  MIC: 12.7 µg/mL
[24]
  MIC: 0.79 µg/mL
Candida tropicalis [25]
  MIC: 0.79 µg/mL
Nakaseomyces glabratus [26]
  MIC: 0.79 µg/mL
Candida parapsilosis [27]
  MIC: 25.3 µg/mL
Pichia kudriavzevii [28]
  MIC: 3.2 µg/mL
Pichia kudriavzevii [29]
  MIC: 3.2 µg/mL
Candida albicans [30]
  MIC: 0.79 µg/mL
Clavispora lusitaniae [31]
  MIC: 1.04 µg/mL
  MIC50: 0.79 µg/mL
  MIC90: 1.56 µg/mL

Source: ChEMBL document CHEMBL1629527, “In vitro antifungal activities of bis(alkylpyridinium)alkane compounds against pathogenic yeasts and molds” (Antimicrob Agents Chemother, 2010)
